Laboratory results as given in ChEMBL document CHEMBL4330056, “Synthesis and Cytotoxic and Antiviral Profiling of Pyrrolo- and Furo-Fused 7-Deazapurine Ribonucleosides” (J Med Chem, 2018).
Activity calls are given as the source filed them. No cut-off for these calls is given here.

How the values were obtained:
[1] = biological target: Adenosine kinase (Homo sapiens, UniProt P55263); assay: Inhibition of recombinant human ADK using [3H]-adenosine as substrate after 20 mins by TLC scanner-based analysis relative to control
Chain of Adenosine kinase (P55263 whole entry): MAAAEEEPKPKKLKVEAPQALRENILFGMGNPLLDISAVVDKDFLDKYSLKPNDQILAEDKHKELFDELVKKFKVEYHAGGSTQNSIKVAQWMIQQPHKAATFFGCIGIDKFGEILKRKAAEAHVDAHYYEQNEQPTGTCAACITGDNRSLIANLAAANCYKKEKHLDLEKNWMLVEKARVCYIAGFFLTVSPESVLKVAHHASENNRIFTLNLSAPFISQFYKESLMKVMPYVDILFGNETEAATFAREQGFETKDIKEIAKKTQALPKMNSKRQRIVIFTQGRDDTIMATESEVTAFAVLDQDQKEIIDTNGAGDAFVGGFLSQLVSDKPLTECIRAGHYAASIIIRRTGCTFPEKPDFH
Procedure, shortened: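 ADK inhibition: 50 μM adenosine substrate with 10 μM test compound and 97 ng enzyme, 20 min at 37 °C.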

[2] = Stability in human plasma assessed as compound remaining at 3.3 umol/L after 60 mins by RF-MS analysis relative to control; assay type: ADME, cell-free; conditions: read-out: Stability
[3] = Stability in human plasma assessed as compound remaining at 3.3 umol/L after 15 mins by RF-MS analysis relative to control; assay type: ADME, cell-free; conditions: read-out: Stability
[4] = Stability in human plasma assessed as compound remaining at 3.3 umol/L after 120 mins by RF-MS analysis relative to control; assay type: ADME, cell-free; conditions: read-out: Stability
[5] = tested on: HepG2; assay: Antiproliferative activity against human HepG2 cells after 72 hrs by XTT assay; assay type: functional, cell-based; conditions: HepG2, 72 h
[6] = tested on: CCRF-CEM; assay: Induction of cell cycle arrest in human CCRF-CEM cells assessed as accumulation at S phase at IC50 concentration after 24 hrs by propidium iodide-staining based flow cytometry (reference value: 41.08%); assay type: functional
[7] = tested on: CCRF-CEM; assay: Inhibition of mitosis in human CCRF-CEM cells assessed Ser10 H3 phosphorylation positive cells at 5 times IC50 concentration after 24 hrs by flow cytometry relative to total cell population (reference value: 1.36%); assay type: functional; set-up: scale not given: the % may be the effect or the level left
[8] = Chemical stability of the compound assessed as compound remaining after 15 mins relative to control; assay type: physicochemical; conditions: read-out: Stability
[9] = tested on: CCRF-CEM; assay: Inhibition of RNA synthesis in human CCRF-CEM cells assessed as RNA synthesis level at 5 times IC50 concentration after 24 hrs by BrU incorporation assay (reference value: 49.89%); assay type: functional; set-up: scale not given: the % may be the effect or the level left
[10] = tested on: CCRF-CEM; assay: Induction of cell cycle arrest in human CCRF-CEM cells assessed as accumulation at subG1 phase at IC50 concentration after 24 hrs by propidium iodide-staining based flow cytometry (reference value: 3.45%); assay type: functional
[11] = tested on: Coxsackievirus B3; assay: Antiviral activity against Human coxsackie B3 Nancy infected in human HeLa cells assessed as inhibited virus-induced cytopathic effect incubated for 2 days by XTT assay; assay type: functional, organism-based
[12] = tested on: Human orthopneumovirus; assay: Antiviral activity against Human respiratory syncytial virus A2 infected in Hep2 cells assessed as reduction in virus-induced cytopathic effect incubated for 4 days by CellTiter-Glo viability reagent based assay; assay type: functional, organism-based
[13] = tested on: dengue virus type 2; assay: Antiviral activity against Dengue virus 2 Thailand/16681/84 infected in African green monkey Vero cells assessed as inhibition of virus replication incubated for 3 days by fluorescence microscopy; assay type: functional, organism-based
[14] = tested on: CCRF-CEM; assay: Induction of cell cycle arrest in human CCRF-CEM cells assessed as accumulation at G2/M phase at 5 times IC50 concentration after 24 hrs by propidium iodide-staining based flow cytometry (reference value: 19.22%); assay type: functional
[15] = tested on: CCRF-CEM; assay: Antiproliferative activity against human CCRF-CEM cells after 3 days by MTS assay; assay type: functional, cell-based; conditions: 72 h
[16] = tested on: CCRF-CEM; assay: Inhibition of mitosis in human CCRF-CEM cells assessed Ser10 H3 phosphorylation positive cells at IC50 concentration after 24 hrs by flow cytometry relative to total cell population (reference value: 1.36%); assay type: functional; set-up: scale not given: the % may be the effect or the level left
[17] = tested on: CCRF-CEM; assay: Inhibition of RNA synthesis in human CCRF-CEM cells assessed as RNA synthesis level at IC50 concentration after 24 hrs by BrU incorporation assay (reference value: 49.89%); assay type: functional; set-up: scale not given: the % may be the effect or the level left
[18] = tested on: CCRF-CEM; assay: Induction of cell cycle arrest in human CCRF-CEM cells assessed as accumulation at G0/G1 phase at IC50 concentration after 24 hrs by propidium iodide-staining based flow cytometry (reference value: 39.70%); assay type: functional
[19] = Metabolic stability in human liver microsomes assessed as compound remaining at 5 umol/L after 60 mins relative to control; assay type: ADME, Microsome; conditions: read-out: Stability
Procedure, shortened: (§1)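 Human microsomal fraction; percent compound remaining over time.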

[20] = Chemical stability of the compound assessed as compound remaining after 120 mins relative to control; assay type: physicochemical; conditions: read-out: Stability
[21] = tested on: CCRF-CEM; assay: Induction of cell cycle arrest in human CCRF-CEM cells assessed as accumulation at subG1 phase at 5 times IC50 concentration after 24 hrs by propidium iodide-staining based flow cytometry (reference value: 3.45%); assay type: functional
[22] = Stability in human plasma assessed as compound remaining at 3.3 umol/L after 30 mins by RF-MS analysis relative to control; assay type: ADME, cell-free; conditions: read-out: Stability
[23] = tested on: U2OS; assay: Antiproliferative activity against human U2OS cells after 3 days by MTS assay; assay type: functional, cell-based; conditions: 72 h
[24] = tested on: HL-60; assay: Antiproliferative activity against human HL60 cells after 72 hrs by XTT assay; assay type: functional, cell-based; conditions: HL-60, 72 h
[25] = tested on: CCRF-CEM; assay: Induction of cell cycle arrest in human CCRF-CEM cells assessed as accumulation at S phase at 5 times IC50 concentration after 24 hrs by propidium iodide-staining based flow cytometry (reference value: 41.08%); assay type: functional
[26] = tested on: BJ; assay: Antiproliferative activity against human BJ cells after 3 days by MTS assay; conditions: 72 h
[27] = Metabolic stability in human liver microsomes assessed as compound remaining at 5 umol/L after 15 mins relative to control; assay type: ADME, Microsome; conditions: read-out: Stability; procedure, shortened: as §1
[28] = Metabolic stability in human liver microsomes assessed as compound remaining at 5 umol/L after 30 mins relative to control; assay type: ADME, Microsome; conditions: read-out: Stability; procedure, shortened: as §1
[29] = tested on: CCRF-CEM; assay: Inhibition of DNA synthesis in human CCRF-CEM cells assessed as DNA synthesis level at IC50 concentration after 24 hrs by BrdU incorporation assay (reference value: 43.39%); assay type: functional; set-up: scale not given: the % may be the effect or the level left
[30] = tested on: K562; assay: Antiproliferative activity against human K562 cells after 3 days by MTS assay; assay type: functional, cell-based; conditions: K562, 72 h
[31] = tested on: CCRF-CEM; assay: Induction of cell cycle arrest in human CCRF-CEM cells assessed as accumulation at G2/M phase at IC50 concentration after 24 hrs by propidium iodide-staining based flow cytometry (reference value: 19.22%); assay type: functional
[32] = tested on: HCT-116; assay: Antiproliferative activity against p53 gene knocked out human HCT116 cells after 3 days by MTS assay; assay type: functional, cell-based; conditions: HCT-116, 72 h
[33] = tested on: MRC5; assay: Antiproliferative activity against human MRC5 cells after 3 days by MTS assay; conditions: MRC5, 72 h
[34] = Antiproliferative activity against human CEM-DNR-bulk cells after 3 days by MTS assay; conditions: 72 h
[35] = tested on: CCRF-CEM; assay: Induction of cell cycle arrest in human CCRF-CEM cells assessed as accumulation at G0/G1 phase at 5 times IC50 concentration after 24 hrs by propidium iodide-staining based flow cytometry (reference value: 39.70%); assay type: functional
[36] = Effective permeability of the compound at 20 umol/L by PAMPA; assay type: ADME; conditions: 20 µM
[37] = tested on: A549; assay: Antiproliferative activity against human A549 cells after 3 days by MTS assay; assay type: functional, cell-based; conditions: A549, 72 h
[38] = tested on: Hepatitis C virus; assay: Antiviral activity against Hepatitis C virus genotype 2a infected in human Huh-luc replicon cells after 3 days by luciferase assay; assay type: functional, organism-based, Hepacivirus hominis; conditions: subtype 2a, 72 h
[39] = tested on: Hepatitis C virus; assay: Antiviral activity against Hepatitis C virus genotype 1b infected in human Huh-luc replicon cells after 3 days by luciferase assay; assay type: functional, organism-based, Hepacivirus hominis; conditions: subtype 1b, 72 h
[40] = Chemical stability of the compound assessed as compound remaining after 30 mins relative to control; assay type: physicochemical; conditions: read-out: Stability
[41] = tested on: Influenza A virus; assay: Antiviral activity against Influenza A virus (A/Mexico/4108/2009(H1N1)) infected in MDCK cells assessed as inhibited virus-induced cytopathic effect incubated for 2 days by XTT assay; assay type: functional, organism-based

Cc1ncnc2c1c1occc1n2[C@@H]1O[C@H](CO)[C@@H](O)[C@H]1O
IC50 [1]: > 10000 nM | remaining at 1 h, 3.3 µM [2]: 98% | remaining at 0.25 h, 3.3 µM [3]: 99% | remaining at 2 h, 3.3 µM [4]: 96% | IC50 [5]: 2120 nM | Activity [6]: 39.31% | Activity [7]: 0.99% | remaining at 0.25 h [8]: 99% | Activity [9]: 0.61% | Activity [10]: 7.62% | Activity [11]: inactive | Activity [12]: inactive | Activity [13]: inactive | Activity [14]: 13.52% | IC50 [15]: 240 nM | Activity [16]: 1.09% | Activity [17]: 21.63% | Activity [18]: 44.57% | remaining at 1 h, 5 µM [19]: 98% | remaining at 2 h [20]: 96% | Activity [21]: 20.53% | remaining at 0.5 h, 3.3 µM [22]: 99% | IC50 [23]: 570 nM | IC50 [24]: 1200 nM | Activity [25]: 59.66% | IC50 [26]: 7730 nM | remaining at 0.25 h, 5 µM [27]: 100% | remaining at 0.5 h, 5 µM [28]: 99% | Activity [29]: 38.11% | IC50 [30]: 410 nM | Activity [31]: 16.12% | IC50 [32]: 450 nM | IC50 [33]: > 50000 nM | IC50 [34]: > 50000 nM | Activity [35]: 36.83% | log(permeability) [36]: -6.88 | IC50 [37]: 3190 nM | EC50 [38]: 240 nM | EC50 [39]: 280 nM | remaining at 0.5 h [40]: 99% | Activity [41]: inactive
